Broadly, the Kd is the free concentration of one partner at which half of the binding sites on the other are occupied at equilibrium, for simple one-to-one binding.

Active and inactive are the calls of the source. The calls are words filed in the database; no cut-off is given here.

Activity and Kd data for 24 compounds are collected here from ChEMBL document CHEMBL4610044, “Synthesis and biological evaluation of novel indole-pyrazoline hybrid derivatives as potential topoisomerase 1 inhibitors” (Bioorg Med Chem Lett, 2020).

The subject of experiment [1] is Supercoiled DNA. Description: Binding affinity to supercoiled DNA (unknnown origin) at 50 uM by SPR assay. In kind it is nucleic-acid assay. A general note: SPR reads the build-up and loss of mass on a sensor chip optically.
Experiment [2] deals with T1, DNA topoisomerase 1 (Homo sapiens) (UniProt P11387).
T1 sequence (whole entry): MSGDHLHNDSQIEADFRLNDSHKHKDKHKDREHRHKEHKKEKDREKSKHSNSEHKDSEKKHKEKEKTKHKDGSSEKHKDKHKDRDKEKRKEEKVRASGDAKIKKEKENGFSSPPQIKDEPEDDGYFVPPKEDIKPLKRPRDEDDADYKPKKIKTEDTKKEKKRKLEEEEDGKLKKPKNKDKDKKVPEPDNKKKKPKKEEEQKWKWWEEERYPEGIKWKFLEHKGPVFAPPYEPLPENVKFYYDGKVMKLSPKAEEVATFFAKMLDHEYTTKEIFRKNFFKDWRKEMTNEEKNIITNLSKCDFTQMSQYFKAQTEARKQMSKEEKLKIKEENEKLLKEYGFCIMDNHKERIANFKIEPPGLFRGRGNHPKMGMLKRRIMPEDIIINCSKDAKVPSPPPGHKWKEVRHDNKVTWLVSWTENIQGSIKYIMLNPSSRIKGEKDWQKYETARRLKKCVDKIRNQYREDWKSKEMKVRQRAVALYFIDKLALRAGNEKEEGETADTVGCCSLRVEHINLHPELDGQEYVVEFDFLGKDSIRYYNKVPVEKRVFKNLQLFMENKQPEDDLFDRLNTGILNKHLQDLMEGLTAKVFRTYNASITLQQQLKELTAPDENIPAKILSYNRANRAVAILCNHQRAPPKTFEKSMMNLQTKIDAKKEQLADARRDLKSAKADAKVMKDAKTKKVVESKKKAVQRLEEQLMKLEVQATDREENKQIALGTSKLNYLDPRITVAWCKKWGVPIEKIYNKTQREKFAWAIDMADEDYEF
As to the kind of experiment: Poison activity at Top1 (unknown origin) assessed as decrease in relaxed supercoiled DNA at 25 uM by […] based agarose gel electrophoresis relative to control. Set-up: scale not given: the % may be the effect or the level left.

Experiment [3] deals with Supercoiled DNA. Description: Binding affinity to supercoiled DNA (unknown origin) by SPR assay. In kind it is nucleic-acid assay.
Experiment [4] relates to DNA. Description: Binding affinity at Escherichia coli pBR322 DNA assessed as unwinding of supercoiled DNA incubated for 30 mins in presence of topoisomerase 1 by agarose gel based electrophoresis. Format: nucleic-acid assay.
Experiment [5] deals with T1, DNA topoisomerase 1 (Homo sapiens). Description: Poison activity at Top1 (unknown origin) assessed as increase in supercoiled DNA by ethidium bromide staining based agarose gel electrophoresis. Summed up:
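In a semi-quantitative Top1 relaxation assay, compound was tested at several concentrations, including 25 and 125 µM, and camptothecin at 1, 5, 25 and 125 µM. Supercoiled DNA was quantified from gel bands as a percentage of total DNA.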

For experiment [6] the target is unchanged. Description: Poison activity at Top1 (unknown origin) assessed as increase in supercoiled DNA at 125 uM by ethidium bromide staining based agarose gel electrophoresis relative to control.
Experiment [7] shares this target. Description: Poison activity at Top1 (unknown origin) assessed as increase in supercoiled DNA at 25 uM by […] relative to control.
Experiment [8] has the same target. As to the kind of experiment: Poison activity at Top1 (unknown origin) assessed as decrease in relaxed supercoiled DNA at 300 uM. In outline:
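The screen used a Top1-mediated relaxation assay, with compounds at 300 µM and camptothecin as positive control. Supercoiled and relaxed/Top1-bound DNA were resolved as separate bands on agarose gel.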

As for `Cc1ccc(S(=O)(=O)n2cc(C3=NN(c4ccccc4)C(c4ccccc4)C3)c3ccccc32)cc1` (stereo not drawn), the result in experiment [1] was inactive. Besides, in experiment [2], the Activity lay in the range of 40 to 79%.

With `Cc1ccc(S(=O)(=O)n2cc(C3=NN(c4ccccc4)C(c4cccc5ccccc45)C3)c3ccccc32)cc1` (stereo not drawn), the outcome in experiment [1] was inactive. Besides, the Activity in experiment [2] was 40 to 79%.

Regarding `Cc1ccc(S(=O)(=O)n2cc(C3=NN(c4ccccc4)C(c4ccc(C(C)C)cc4)C3)c3ccccc32)cc1` (stereo not drawn), the result in experiment [1] was inactive. Further, the Activity in experiment [2] is under 40%.

In the case of `CC(C)c1ccc(C2CC(c3cn(S(=O)(=O)c4cccc5ccccc45)c4ccccc34)=NN2c2ccccc2)cc1` (stereo not drawn), the outcome in experiment [1] was inactive. Besides, in experiment [2], the Activity was 40 to 79%.

In experiment [3], `CC[n+]1c(-c2ccccc2)c2cc(N)ccc2c2ccc(N)cc21` [HOMIDIUM BROMIDE] yielded a Kd of 1200 nM. In addition, in experiment [4], the outcome was Active.

With `COc1ccc(C2CC(c3cn(S(=O)(=O)c4ccccc4)c4ccccc34)=NN2c2ccccc2)cc1` (stereo not drawn), in experiment [1], the result was inactive. For the same compound, the Activity in experiment [2] lay in the range of 40 to 79%.

With `O=S(=O)(c1cccc2ccccc12)n1cc(C2=NN(c3ccccc3)C(c3ccccc3Br)C2)c2ccccc21` (stereo not drawn), in experiment [1], the result was inactive. Besides, the Activity in experiment [2] was under 40%.

Turning to `O=S(=O)(c1cccc2ccccc12)n1cc(C2=NN(c3ccccc3)C(c3ccccc3)C2)c2ccccc21` (stereo not drawn), the result in experiment [1] was inactive. The Activity in experiment [2] was under 40%.

As for `O=[N+]([O-])c1cccc(C2CC(c3cn(S(=O)(=O)c4ccccc4)c4ccccc34)=NN2c2ccccc2)c1` (stereo not drawn), in experiment [1], the outcome was inactive. Besides, the Activity in experiment [2] is under 40%.

`O=S(=O)(c1ccccc1)n1cc(C2=NN(c3ccccc3)C(c3cccc4ccccc34)C2)c2ccccc21` (stereo not drawn): the Activity result in experiment [5] was “Dose-dependent effect”; in experiment [6], 74%; in experiment [2], over 80%; in experiment [7], 61%. The result in experiment [1] and in experiment [4] was inactive.

Consider `Cc1ccc(S(=O)(=O)n2cc(C3=NN(c4ccccc4)C(c4ccccc4Br)C3)c3ccccc32)cc1` (stereo not drawn), for which the result in experiment [1] was inactive. In addition, the Activity in experiment [2] is under 40%.

In the case of `O=S(=O)(c1cccc2ccccc12)n1cc(C2=NN(c3ccccc3)C(c3cccc4ccccc34)C2)c2ccccc21` (stereo not drawn), the outcome in experiment [1] was inactive. In addition, in experiment [2], the Activity was under 40%.

As to `Cc1ccc(C2CC(c3cn(S(=O)(=O)c4ccccc4)c4ccccc34)=NN2c2ccccc2)cc1` (stereo not drawn), the outcome in experiment [1] was inactive. The Activity in experiment [2] was under 40%. In experiment [8], the result was Active.

With `COc1ccc(C2CC(c3cn(S(=O)(=O)c4ccc(C)cc4)c4ccccc34)=NN2c2ccccc2)cc1` (stereo not drawn), the result in experiment [1] was inactive. Besides, the Activity in experiment [2] is under 40%.

Turning to `O=S(=O)(c1cccc2ccccc12)n1cc(C2=NN(c3ccccc3)C(c3ccc(Cl)cc3)C2)c2ccccc21` (stereo not drawn), in experiment [1], the outcome was inactive. Besides, in experiment [2], the Activity was under 40%.

As to `CC[C@@]1(O)C(=O)OCc2c1cc1n(c2=O)Cc2cc3ccccc3nc2-1`, the Activity in experiment [6] came to 48%.

Regarding `O=S(=O)(c1ccccc1)n1cc(C2=NN(c3ccccc3)C(c3ccccc3)C2)c2ccccc21` (stereo not drawn), the outcome in experiment [1] was inactive. Further, the Activity in experiment [2] was 40 to 79%.

Regarding `COc1cc(C2CC(c3cn(S(=O)(=O)c4ccc(C)cc4)c4ccccc34)=NN2c2ccccc2)cc(OC)c1OC` (stereo not drawn), the result in experiment [1] was inactive. The Activity in experiment [2] lay within 40 to 79%.

Consider `CC(C)c1ccc(C2CC(c3cn(S(=O)(=O)c4ccccc4)c4ccccc34)=NN2c2ccccc2)cc1` (stereo not drawn), for which the result in experiment [1] was inactive. Also, the Activity in experiment [2] was in the range of 40 to 79%.

Turning to `Brc1ccccc1C1CC(c2c[nH]c3ccccc23)=NN1c1ccccc1` (stereo not drawn), the result in experiment [1] was inactive. For the same compound, the Activity in experiment [2] is under 40%. Moreover, the outcome in experiment [8] was Active.

Turning to `COc1ccc(C2CC(c3cn(S(=O)(=O)c4cccc5ccccc45)c4ccccc34)=NN2c2ccccc2)cc1` (stereo not drawn), the result in experiment [1] was inactive. For the same compound, the Activity in experiment [2] was under 40%.

For `O=S(=O)(c1ccccc1)n1cc(C2=NN(c3ccccc3)C(c3ccccc3Br)C2)c2ccccc21` (stereo not drawn), the result in experiment [1] was inactive. Further, the Activity in experiment [2] was under 40%.

As for `O=S(=O)(c1ccccc1)n1cc(C2=NN(c3ccccc3)C(c3ccc(Cl)cc3)C2)c2ccccc21` (stereo not drawn), the outcome in experiment [1] was inactive. For the same compound, the Activity in experiment [2] was under 40%.

As to `COc1cc(C2CC(c3cn(S(=O)(=O)c4ccccc4)c4ccccc34)=NN2c2ccccc2)cc(OC)c1OC` (stereo not drawn), the result in experiment [1] was inactive. In addition, in experiment [2], the Activity is 40 to 79%.
